Data: ChEMBL document CHEMBL1137372, “Structural investigation of the 7-chloro-3-hydroxy-1H-quinazoline-2,4-dione scaffold to obtain AMPA and kainate receptor selective antagonists. Synthesis, pharmacological, and molecular modeling studies” (J Med Chem, 2006)

What was measured:
[1] = molecular target: Glutamate NMDA receptor (Rattus norvegicus) (UniProt P35439+Q00959+Q00960+Q00961+Q62645+Q8VHN2+Q9R1M7); experiment: Displacement of [3H]glycine from Gly/NMDA receptor in rat cortical synaptic membrane at 100 uM; type: cell membranes
[2] = species: Rattus norvegicus; experiment: Displacement of [3H]KA from high affinity KA receptor in rat cortical membrane at 100 uM; type: cell membranes
Outline: (§1)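 Rat cortical membranes were used for the high-affinity and low-affinity [3H]kainate binding assays, following earlier published methods. Test compound was made as a 1 mM stock in 50% DMSO and diluted in buffer. The value is percent inhibition of specific binding at 100 µM.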

[3] = molecular target: Glutamate receptor ionotropic, AMPA (Rattus norvegicus) (UniProt P19491+P19492+P19493+P19490); experiment: Displacement of [3H]AMPA from AMPA receptor in rat cortical synaptic membrane at 100 uM; type: cell membranes
[4] = molecular target: Glutamate receptor ionotropic, AMPA (Rattus norvegicus, UniProt P19490+P19491+P19492+P19493); experiment: Displacement of [3H]AMPA from AMPA receptor in rat cortical synaptic membrane; type: cell membranes
[5] = molecular target: Glutamate NMDA receptor; experiment: Displacement of [3H]glycine from Gly/NMDA receptor in rat cortical synaptic membrane; type: cell membranes
[6] = Displacement of [3H]KA from high affinity KA receptor in rat cortical membrane; type: cell membranes
Outline: (§2)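 High- and low-affinity [3H]kainate binding to rat cortical membranes. Compounds were made up as a 1 mM stock in 50% DMSO and diluted in buffer. IC50s came from three or four displacement curves using four to six concentrations in triplicate, fitted with ALLFIT. Ki values are mean ± SEM of three or four determinations in triplicate.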

[7] = molecular target: Glutamate receptor ionotropic, AMPA (Mus musculus, UniProt P23818+P23819+Q9Z2W8+Q9Z2W9); experiment: Antagonist activity against AMPA receptor assessed as inhibition of SAMPA-induced depolarization of mouse cortex
[8] = Antagonist activity against NMDA receptor assessed as inhibition of NMDA-induced depolarization in mouse cortex; type: functional, tissue-based
Outline: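 Mouse cortical wedge preparation. Depolarization was evoked with 5 µM NMDA. The IC50 is the concentration giving 50% inhibition of the depolarization, as mean ± SEM of three separate determinations.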

[9] = species: Rattus norvegicus; experiment: Displacement of [3H]KA from low affinity KA receptor in rat cortical membrane at 100 uM; type: cell membranes; outline: as §1
[10] = Displacement of [3H]KA from low affinity KA receptor in rat cortical membrane; type: cell membranes; outline: as §2
[11] = tested on: Mus musculus; experiment: Antinociceptive activity in mouse at 5 mg/kg, po measured as number of acetic acid-induced writhes by abdominal constriction assay; type: functional, Abdomen
[12] = tested on: Mus musculus; experiment: Activity against mouse motor coordination measured as number of falls from the rod in 30 sec by rotarod test at 20 mg/kg, po after 60 mins; type: functional
Outline: (§3)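 Mice on a 3-cm rod rotating at 16 rpm, up to five at once. Drug dispersed in 1% sodium CMC and given po in 10 mL kg^-1 30 min before testing. Falls from the rod in 30 s were counted before treatment and at 30, 45 and 60 min after. Each value is the mean of eight mice.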

[13] = tested on: Mus musculus; experiment: Antinociceptive activity in mouse at 0.1 mg/kg, po measured as number of acetic acid-induced writhes by abdominal constriction assay; type: functional, Abdomen
[14] = tested on: Mus musculus; experiment: Activity against mouse motor coordination measured as number of falls from the rod in 30 sec by rotarod test at 20 mg/kg, po after 30 mins; type: functional; outline: as §3
[15] = tested on: Mus musculus; experiment: Antinociceptive activity in mouse at 10 mg/kg, po measured as number of acetic acid-induced writhes by abdominal constriction assay; type: functional, Abdomen
[16] = tested on: Mus musculus; experiment: Activity against mouse motor coordination measured as number of falls from the rod in 30 sec by rotarod test at 50 mg/kg, po after 45 mins; type: functional; outline: as §3
[17] = tested on: Mus musculus; experiment: Activity against mouse motor coordination measured as number of falls from the rod in 30 sec by rotarod test at 50 mg/kg, po after 30 mins; type: functional; outline: as §3
[18] = tested on: Mus musculus; experiment: Activity against mouse motor coordination measured as number of falls from the rod in 30 sec by rotarod test at 50 mg/kg, po after 60 mins; type: functional; outline: as §3
[19] = tested on: Mus musculus; experiment: Antinociceptive activity in mouse at 1 mg/kg, po measured as number of acetic acid-induced writhes by abdominal constriction assay; type: functional, Abdomen
[20] = tested on: Mus musculus; experiment: Activity against mouse motor coordination measured as number of falls from the rod in 30 sec by rotarod test at 20 mg/kg, po after 45 mins; type: functional; outline: as §3

Row | SMILES | inhibition [1] [%] | inhibition [2] [%] | inhibition [3] [%] | Ki [4] [µM] | Ki [5] [µM] | IC50 [6] [µM] | further results
1 | COC(=O)c1ccc(C(=O)Nc2cc3c(=O)n(O)c(=O)[nH]c3cc2Cl)cc1 | 10 | 28 | 43 | – | – | – | –
2 | O=C(NCc1ccccc1)Nc1cc2c(=O)n(O)c(=O)[nH]c2cc1Cl | 27 | 32 | 33 | – | – | – | –
3 | O=C(O)COn1c(=O)[nH]c2cc(Cl)ccc2c1=O | – | 5 | – | 99 | 90 | – | –
4 | O=C(O)CCC(=O)Nc1cc2c(=O)n(O)c(=O)[nH]c2cc1Cl | 8 | – | – | 8.4 | – | 5.4 | –
5 | O=C(Nc1cc2c(=O)n(O)c(=O)[nH]c2cc1Cl)c1ccccc1 | 33 | – | – | 45 | – | 52 | –
6 | O=C1OCCC1On1c(=O)[nH]c2cc(Cl)ccc2c1=O (racemic) | 37 | 11 | 26 | – | – | – | –
7 | O=c1ccn(-c2cc3c(=O)n(O)c(=O)[nH]c3cc2Cl)cc1 | – | – | – | 0.5 | 25 | 4.1 | IC50 [7]: 3.5 µM; IC50 [8]: > 80 µM
8 | O=C1CCC(=O)N1c1cc2c(=O)n(O)c(=O)[nH]c2cc1Cl | – | 44 | – | 36 | 88 | – | –
9 | O=C(O)c1ccn(-c2cc3c(=O)n(O)c(=O)[nH]c3cc2Cl)c1 | 44 | – | – | 1.3 | – | 13 | –
10 | O=C(O)c1cccc(C(=O)Nc2cc3c(=O)n(O)c(=O)[nH]c3cc2Cl)c1 | 32 | – | – | 60 | – | 100 | inhibition [9]: 0%
11 | N[C@@H](Cn1ccc(=O)n(Cc2ccccc2C(=O)O)c1=O)C(=O)O | 20 | – | – | 117 | – | 46 | IC50 [10]: 15 µM
12 | O=C(O)Cc1ccccc1Nc1c(Cl)cccc1Cl [DICLOFENAC] | – | – | – | – | – | – | Activity [11]: 18.2
13 | O=c1[nH]c2cc(Cl)c(-n3cnnc3)cc2c(=O)n1O | 47 | – | – | – | – | 7 | IC50 [7]: 4.6 µM; IC50 [8]: 84 µM
14 | O=c1[nH]c2cc(Cl)c(-n3cccc3)cc2c(=O)n1O | – | – | – | 16.6 | 1 | 8.2 | –
15 | O=C(O)C(CCO)On1c(=O)[nH]c2cc(Cl)ccc2c1=O (racemic) | 40 | 10 | 35 | – | – | – | –
16 | O=c1[nH]c2cc(Cl)ccc2c(=O)n1O | – | – | – | – | 0.24 | 140 | –
17 | O=C(O)c1ccccc1C(=O)Nc1cc2c(=O)n(O)c(=O)[nH]c2cc1Cl | 40 | – | – | 16.5 | – | 0.62 | Activity [12]: 1.7; Activity [13]: 34.7; Activity [14]: 3.3; Activity [15]: 24.5; Activity [16]: 3.7; IC50 [10]: 1.6 µM; Activity [17]: 4.8; Activity [18]: 3.2; Activity [19]: 26.1; Activity [20]: 2.6
18 | O=C(O)c1ccc(C(=O)Nc2cc3c(=O)n(O)c(=O)[nH]c3cc2Cl)cc1 | 40 | – | 29 | – | – | 12.9 | inhibition [9]: 0%
19 | CCOC(=O)COn1c(=O)[nH]c2cc(Cl)ccc2c1=O | 0 | 5 | 9 | – | – | – | –
20 | COC(=O)c1cccc(C(=O)Nc2cc3c(=O)n(O)c(=O)[nH]c3cc2Cl)c1 | 32 | 20 | 35 | – | – | – | –
21 | O=Cc1ccn(-c2cc3c(=O)n(O)c(=O)[nH]c3cc2Cl)c1 | – | – | – | 4.2 | 22.7 | 6.2 | –
22 | CN1CCc2c(-c3ccc(S(=O)(=O)N(C)C)cc3)cc3c(c2C1)NC(=O)/C3=N\OC(CCO)C(=O)O (configuration not stated) | – | – | – | 0.043 | > 30 | 81 | –
23 | O=C1C=CCN1c1cc2c(=O)n(O)c(=O)[nH]c2cc1Cl | – | – | – | 6.2 | 42 | 10 | –
